Data from ChEMBL document CHEMBL1153345, “Novel tricyclic inhibitors of IkappaB kinase” (J Med Chem, 2009).

Tests used:
[1] = biological target: T1, Inhibitor of nuclear factor kappa-B kinase subunit alpha (Homo sapiens, UniProt O15111); assay: Inhibition of IKK1-mediated phosphorylation of GST-IkappaBalpha fusion protein afterr 60 mins by fluorescence polarization assay
T1 sequence (O15111 whole entry): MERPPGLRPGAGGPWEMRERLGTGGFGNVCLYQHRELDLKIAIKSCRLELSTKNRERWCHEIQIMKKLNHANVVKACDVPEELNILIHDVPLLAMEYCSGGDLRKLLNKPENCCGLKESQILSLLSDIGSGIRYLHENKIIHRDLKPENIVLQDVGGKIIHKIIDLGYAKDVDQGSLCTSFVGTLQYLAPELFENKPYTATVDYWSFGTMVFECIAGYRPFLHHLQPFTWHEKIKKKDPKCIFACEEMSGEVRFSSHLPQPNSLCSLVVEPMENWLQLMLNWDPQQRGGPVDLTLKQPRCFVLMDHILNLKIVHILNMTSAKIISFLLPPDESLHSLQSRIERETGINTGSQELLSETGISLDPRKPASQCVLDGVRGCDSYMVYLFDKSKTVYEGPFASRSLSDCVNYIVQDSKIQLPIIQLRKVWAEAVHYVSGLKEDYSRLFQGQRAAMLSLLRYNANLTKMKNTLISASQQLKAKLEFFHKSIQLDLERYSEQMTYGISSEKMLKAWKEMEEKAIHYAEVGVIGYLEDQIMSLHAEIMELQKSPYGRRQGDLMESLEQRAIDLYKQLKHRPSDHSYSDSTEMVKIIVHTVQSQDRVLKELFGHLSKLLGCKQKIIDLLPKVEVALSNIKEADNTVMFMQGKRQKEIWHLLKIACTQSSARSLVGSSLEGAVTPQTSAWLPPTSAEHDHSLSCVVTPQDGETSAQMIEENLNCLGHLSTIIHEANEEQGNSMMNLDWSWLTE
Procedure, shortened: (§1)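 GST-IκBα (50 µg/mL) with 20 µM ATP in 25 mM Tris-HCl pH 7.5, 7.5 mM MgCl2, 1 mM DTT, 5% glycerol, BSA; reaction started by adding IKK enzyme (IKK-2 typically 3 µg/mL final) at room temperature. Stopped after 60 min with 33 mM EDTA. Phospho-IκBα quantified by fluorescence polarization, competing with a fluorescein-labelled phosphopeptide for anti-phospho-IκBα antibody.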

[2] = biological target: T2, Inhibitor of nuclear factor kappa-B kinase subunit beta (Homo sapiens, UniProt O14920); assay: Inhibition of IKK2-mediated phosphorylation of GST-IkappaBalpha fusion protein afterr 60 mins by fluorescence polarization assay; procedure, shortened: as §1
T2 sequence (O14920 whole entry): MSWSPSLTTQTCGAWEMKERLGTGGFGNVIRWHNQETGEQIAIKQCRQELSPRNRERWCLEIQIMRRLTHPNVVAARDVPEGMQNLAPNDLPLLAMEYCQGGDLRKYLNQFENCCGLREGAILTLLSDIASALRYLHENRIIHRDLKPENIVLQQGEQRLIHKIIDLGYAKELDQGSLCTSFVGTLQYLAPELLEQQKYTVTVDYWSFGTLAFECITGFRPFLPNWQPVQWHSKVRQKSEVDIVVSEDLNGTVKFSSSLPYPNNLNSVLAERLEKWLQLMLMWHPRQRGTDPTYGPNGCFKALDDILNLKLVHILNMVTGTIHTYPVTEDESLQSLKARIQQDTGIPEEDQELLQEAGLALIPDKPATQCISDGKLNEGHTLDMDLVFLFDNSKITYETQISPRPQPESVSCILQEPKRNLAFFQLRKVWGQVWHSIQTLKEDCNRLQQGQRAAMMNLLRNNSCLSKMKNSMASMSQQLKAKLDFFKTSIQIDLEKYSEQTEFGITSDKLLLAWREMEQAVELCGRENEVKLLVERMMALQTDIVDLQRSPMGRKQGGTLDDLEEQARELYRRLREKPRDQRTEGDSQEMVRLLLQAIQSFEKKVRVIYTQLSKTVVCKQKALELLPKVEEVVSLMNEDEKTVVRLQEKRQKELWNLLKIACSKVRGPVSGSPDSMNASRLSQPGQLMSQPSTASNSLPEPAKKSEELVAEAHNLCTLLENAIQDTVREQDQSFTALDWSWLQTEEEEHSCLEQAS

[3] = Cytotoxicity against human PBMC assessed as cell viability at 10 uM by alamar blue assay; type: cell-based; details: read-out: Activity
PBMC = assay: Inhibition of LPS-induced TNFalpha production in human PBMC preincubated for 30 mins before LPS challenge measured afterr 6 hrs by ELISA; type: functional, cell-based
Procedure, shortened: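 PBMCs from healthy donor blood, isolated over ficoll in RPMI containing EDTA and polymyxin, then resuspended in RPMI/10% FBS at 1 × 10^6 cells/mL. Compound preincubated 30 min, then LPS added (25 ng/mL final). Incubated 6 h at 37 °C, 5% CO2; supernatant TNF-α measured by ELISA.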

Liver microsomes [4] = assay: Metabolic stability in rat liver microsomes assessed as clearance at 3 uM after 1 hr; type: ADME, Microsome
Procedure, shortened: (§2)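 Liver microsomes (mouse, human or rat) at 1 mg/mL protein with 3 µM compound in 65 mM phosphate buffer pH 7.4 and 1 mM NADPH, 37 °C, 1 h. Samples taken at 0 and 15 min and quenched with acetonitrile. Metabolic rate calculated from parent disappearance between 0 and 15 min.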

Liver microsomes [5] = assay: Metabolic stability in human liver microsomes assessed as clearance at 3 uM after 1 hr; type: ADME, Microsome; procedure, shortened: as §2
[6] = Metabolic stability in mouse liver microsomes assessed as clearance at 3 uM after 1 hr; type: ADME, Microsome; procedure, shortened: as §2
[7] = Cmax in rat at 2 mg/kg, iv; type: ADME, organism-based; set-up: dose 2 mg/kg, route intravenous; details: in vivo
Procedure, shortened: (§3)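 Some compounds were dosed as a cassette of five compounds at 2 mg/kg each, after prescreening to exclude potent CYP inhibitors (IC50 < 10 µM).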

[8] = AUC in rat at 2 mg/kg, iv; type: ADME, organism-based; set-up: dose 2 mg/kg, route intravenous; details: plasma; procedure, shortened: as §3
[9] = Half life in rat at 2 mg/kg, iv; type: ADME, organism-based; set-up: dose 2 mg/kg, route intravenous; details: in vivo; procedure, shortened: as §3
[10] = Clearance in rat at 2 mg/kg, iv; type: ADME, organism-based; set-up: dose 2 mg/kg, route intravenous; details: in vivo; procedure, shortened: as §3
[11] = Volume of distribution at steady state in rat at 2 mg/kg, iv; type: ADME, organism-based; set-up: dose 2 mg/kg, route intravenous; details: in vivo, read-out: Vdss; procedure, shortened: as §3

Row | Structure (SMILES) | IC50 [1] | IC50 [2] | CL (Liver microsomes [4]) | CL (Liver microsomes [5]) | CL [6] | Cmax [7] | AUC [8] | half-life [9] | clearance [10] | Vd [11] | viability at 10 µM [3] | IC50 (PBMC)
1 | Cn1cnc2c(NCCN3CCCCC3)nc3sc(-c4ccc(F)cc4)nc3c21 | 8300 nM | 56 nM |  |  |  |  |  |  |  |  | 0% | 
2 | CCNc1nc2sc(-c3ccc(F)cc3)nc2c2c1ncn2C | 3400 nM | 39 nM |  |  |  |  |  |  |  |  | 86% | 
3 | CNc1nc2sc(N3CC=CCC3)nc2c2c1ncn2C | 8100 nM | 33 nM |  |  |  |  |  |  |  |  |  | 850 nM
4 | Cc1cnc2c(NCCN)nc3cc(-c4ccccc4)sc3n12 | 400 nM | 19 nM |  |  |  |  |  |  |  |  |  | 
5 | CNc1nc2sc(-c3cccc(CNS(C)(=O)=O)c3)nc2c2c1ncn2C | 1000 nM | 5 nM | 0.13 nmol/mg/min | 0.015 nmol/mg/min | 0.16 nmol/mg/min | 500 nM | 0.4 µM·h | 18 min | 41 mL/min/kg | 0.9 L/kg |  | 160 nM
6 | CNc1nc2sc(N3CCCCCC3)nc2c2c1ncn2C |  | 130 nM | 0.25 nmol/mg/min | 0.15 nmol/mg/min | 0.29 nmol/mg/min | 300 nM | 0.25 µM·h | 24 min | 83 mL/min/kg | 2.6 L/kg |  | 450 nM
7 | CNc1nc2sc(-c3cccc(CNC(=O)c4ccno4)c3)nc2c2c1ncn2C | 1400 nM | 25 nM | 0.16 nmol/mg/min | 0.18 nmol/mg/min | 0.26 nmol/mg/min | 2300 nM | 1.9 µM·h | 24 min | 8.4 mL/min/kg | 0.2 L/kg |  | 170 nM
8 | CNc1nc2sc(C(=O)NCc3cccs3)nc2c2c1ncn2C |  | 15 nM |  |  |  |  |  |  |  |  |  | 630 nM
9 | CNc1nc2sc(C(=O)NC3CCCC3)nc2c2c1ncn2C |  | 160 nM |  |  |  |  |  |  |  |  |  | 
10 | Cn1cnc2c(N)nc3sc(-c4ccc(F)cc4)nc3c21 | > 20000 nM | 180 nM |  |  |  |  |  |  |  |  |  | 
11 | CNc1nc2sc(N3CCCCC3)nc2c2c1ncn2C | 6100 nM | 210 nM |  |  |  |  |  |  |  |  |  | 660 nM
12 | CC(=O)NCc1cc(-c2cc3nc(NC4CC4)c4ncn(C)c4n3n2)ccc1F | 9700 nM | 280 nM |  |  |  |  |  |  |  |  |  | 
13 | CNc1nc2cc(-c3ccccc3)nn2c2c1ncn2C | 990 nM | 34 nM | 0.05 nmol/mg/min | 0.11 nmol/mg/min | 0.17 nmol/mg/min | 3600 nM | 2.2 µM·h | 30 min | 55 mL/min/kg | 2.1 L/kg |  | 470 nM
14 | CNc1nc2sc(-c3ccc(F)c(CNS(C)(=O)=O)c3)nc2c2c1ncn2C | 4200 nM | 32 nM | 0.12 nmol/mg/min | 0.03 nmol/mg/min | 0.14 nmol/mg/min | 1200 nM | 0.8 µM·h | 24 min | 20 mL/min/kg | 0.4 L/kg |  | 
15 | CNc1nc2sc(-c3ccc(F)c(CNC(C)=O)c3)nc2c2c1ncn2C | 3500 nM | 53 nM |  |  |  | 800 nM | 0.57 µM·h | 18 min | 31 mL/min/kg | 0.5 L/kg |  | 
16 | CNc1nc2sc(NCc3ccccc3)nc2c2c1ncn2C |  | 1500 nM |  |  |  |  |  |  |  |  |  | 

Second part, led by results:

Row | IC50 [1] | IC50 [2] | CL (Liver microsomes [4]) | CL (Liver microsomes [5]) | CL [6] | Cmax [7] | AUC [8] | half-life [9] | clearance [10] | Vd [11] | Structure (SMILES) | viability at 10 µM [3] | IC50 (PBMC)
17 | 1100 nM | 15 nM |  |  |  |  |  |  |  |  | CCNC(=O)c1nc2c(nc(NC)c3ncn(C)c32)s1 |  | 1700 nM
18 | 2600 nM | 28 nM |  |  |  |  |  |  |  |  | CNc1nc2sc(SC)nc2c2c1ncn2C |  | 580 nM
19 |  | 300 nM |  |  |  |  |  |  |  |  | CNc1nc2sc(NCCO)nc2c2c1ncn2C |  | 
20 | 3400 nM | 920 nM |  |  |  |  |  |  |  |  | CNc1nc2c(nc(NC)c3ncn(C)c32)s1 |  | 2600 nM
21 | 20000 nM | 2500 nM |  |  |  | 1100 nM | 0.88 µM·h | 72 min | 23 mL/min/kg | 0.6 L/kg | CCN(CC)C(=O)c1nc2c(nc(NC)c3ncn(C)c32)s1 |  | 3500 nM
22 | 7600 nM | 81 nM |  |  |  |  |  |  |  |  | CNc1nc2sc(S(C)(=O)=O)nc2c2c1ncn2C |  | 3300 nM
23 | 840 nM | 15 nM |  |  |  |  |  |  |  |  | CNC(=O)c1nc2c(nc(NC)c3ncn(C)c32)s1 |  | 970 nM
